Compound activity: PubChem, Sanford-Burnham Center for Chemical Genomics
Scp1 inh = inhibitors of human Scp-1 phosphatase; Q9GZU7; Recombinant Scp1, phosphopeptide, malachite green phosphate absorbance; inhibition, % at 20 µM; 340,000 tested, 0.88% active;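 active means inhibition above about 50% at 20 µM, limit read from the data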
Target sequence (Q9GZU7 76-261 limits assumed): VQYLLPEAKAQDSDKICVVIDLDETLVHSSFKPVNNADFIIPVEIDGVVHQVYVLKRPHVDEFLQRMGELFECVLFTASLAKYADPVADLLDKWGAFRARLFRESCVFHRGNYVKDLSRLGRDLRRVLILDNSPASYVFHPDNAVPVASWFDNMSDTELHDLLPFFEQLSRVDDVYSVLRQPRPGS
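Test system: SCP-1 phosphatase catalytic domain, residues 76-261 | Compound dosing: One concentration, 20 µM, with 1.0% DMSO | Schedule: 45 min room-temperature reaction, 5 min colour, 30 min stabiliser | Detection: Absorbance at 630 nm | Read-out basis: % inhibition of SCP-1 phosphate liberation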
SUMO1 PPI mod = alters human SUMO1 binding to SIM partners; P63165; SUMO1 binding to a labelled peptide, TR-FRET, 1 h; inhibition, % at 20 µM; 360,000 tested, 0.33% active; in the data active means inhibition above about 37%
Target sequence (P63165 whole entry, looked up): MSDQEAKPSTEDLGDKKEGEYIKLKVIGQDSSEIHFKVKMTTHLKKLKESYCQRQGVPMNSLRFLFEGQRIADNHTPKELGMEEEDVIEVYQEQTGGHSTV
STEP inh = STEP (human) phosphatase inhibition | P54829 | recombinant STEP, OMFP fluorogenic substrate, fluorescence | inhibition, % at 20 µM | 360,000 tested, 0.25% active | AID 588621;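 active means inhibition at 20 µM, scaled per plate between control wells, above about 37%, limit read from the data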
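Material: STEP (striatal-enriched tyrosine phosphatase) enzyme, cell-free | Medium: 50 mM Bis-Tris pH 6.0 with 2.5 mM DTT and 0.005% Tween 20 | Read-out: Percent inhibition scaled to no-enzyme and uninhibited-enzyme controls, plate-pattern corrected | Signal: Fluorescence read at 480 nm ex / 540 nm em | Times: 20 min reaction, room temperature, in the dark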
DNMT1 inh = inhibitors of human DNMT1. inhibition (reported as % activation of signal), % at 10 µM. DNMT1 molecular beacon, Hinp1I cleavage, fluorescence. P26358. AID 588458. 360,000 tested, 0.83% active; in the data active means inhibition above about 50%
LMPTP block = blocks human LMPTP phosphatase; recombinant LMPTP-A, OMFP fluorogenic substrate, fluorescence intensity; inhibition, % at 20 µM; 360,000 tested, 0.22% active; AID 651560;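 active means compounds that cut the enzyme signal by at least half of the control window in the single-dose screen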
Target sequence (P24666 whole entry, looked up): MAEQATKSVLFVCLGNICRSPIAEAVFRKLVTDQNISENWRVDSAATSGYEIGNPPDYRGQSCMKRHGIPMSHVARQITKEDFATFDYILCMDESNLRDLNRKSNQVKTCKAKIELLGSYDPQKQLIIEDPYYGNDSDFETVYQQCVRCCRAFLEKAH
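Test system: LMPTP-A, protein tyrosine phosphatase of low molecular weight; Input: 0.625 nM enzyme; Incubation: 50 min dark incubation at room temperature; Signal: endpoint fluorescence intensity from OMFP dephosphorylation; Read-out basis: % inhibition versus control wells.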
DNMT1 inh conf = DNMT1 inhibition confirmation, single concentration; shares compounds with DNMT1 inh; DNMT1 molecular beacon HinP1I cleavage, fluorescence; inhibition, % at 10 µM; 2,300 tested, 8% active;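 active means average inhibition of at least 30% in the single-concentration confirmation test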
Beacon interf = shows spectral interference in the DNMT1 beacon assay | DNMT1 molecular beacon spectral interference counterscreen, fluorescence 485/520 | activation (fluorescence interference), % at 10 µM | 2,300 tested, 1% active | AID 602387 | shares compounds with DNMT1 inh;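 active means activation of at least 30% at 10 µM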;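 further: DNMT1 catalytic domain with a HinP1I cleavage step and a FAM/dabcyl DNA beacon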
Of the large screens only hits and unclear results are named; the others gave an inactive call (follow-up assays come after a bar, where shown). A selection: hits, their analogues and other compounds. The true share with any hit is near 1.8%.

C[C@]12CC[C@@H](O)CC1=CCC1C2CC[C@@]2(C)C1CC[C@@H]2N (some centres undefined)	DNMT1 inh 81 | DNMT1 inh conf inactive | Beacon interf inactive
CC(C)(C)N1C(=O)NC(=O)/C(=C\c2ccc3c(c2)CCN3CCCCl)C1=O	none
CS(=O)(=O)c1ccc(C2=C(CNC(=O)c3ccncc3)[C@H]3CC[C@@H](C2)N3Cc2ccco2)cc1	none (no result: Scp1 inh)
O=C1NCN(c2ccccc2)C12CCN(C(c1nnnn1C1CCCC1)C1CC1)CC2 (centres undefined)	none (no result: Scp1 inh)
CC1([N+](=O)[O-])COP(=O)(Nc2cccc(Br)c2)OC1 (centres undefined)	none
Cc1ccc(-n2c(O)c(C=Nc3ccc(Br)cn3)c(=O)[nH]c2=O)cc1	none
COC(=O)c1c(N)n(Cc2ccc(OC)cc2)c2nc3ccccc3nc12	DNMT1 inh 70 | DNMT1 inh conf inactive | Beacon interf inactive
O=C(O)Cn1cc(/C=C2\C(=O)NC(=O)N(c3ccc(Cl)cc3)C2=O)c2ccccc21	DNMT1 inh 67 | DNMT1 inh conf inactive | Beacon interf inactive
COC(=O)C1=C(c2cccc(OCc3ccccc3)c2)C[C@@H]2CC[C@H]1N2C(=O)NCc1ccc([N+](=O)[O-])cc1	none
C[N+](C)(C)CC1CCCC1=O (centres undefined)	none
CCOc1cc(C=C2C(=O)NC(=O)NC2=O)ccc1OCC(=O)N1CCOCC1	none
COc1ccc(/C=N\N=C(N)N)cc1	none
CC(N)Cc1c[nH]c2ccc(O)cc12 (centres undefined)	DNMT1 inh 76 | DNMT1 inh conf inactive | Beacon interf inactive
Nc1c(C(=O)OCC2CCCO2)c2nc3ccccc3nc2n1Cc1cccs1 (centres undefined)	DNMT1 inh 73 | DNMT1 inh conf inactive | Beacon interf inactive
O=C1NC(=S)N(C2CC2)C(=O)/C1=C/c1ccc2c(c1)CCN2CCCCl	DNMT1 inh 87 | DNMT1 inh conf inactive | Beacon interf inactive
C[C@]12CCC(OC(=O)CCC(=O)O)CC1=CCC1C2CC[C@]2(C)C(=O)CCC12 (some centres undefined)	DNMT1 inh 91 | DNMT1 inh conf inactive | Beacon interf inactive
O=C1NC(=O)N(Cc2ccc(F)cc2)C(=O)/C1=C\c1ccoc1	Scp1 inh 64, DNMT1 inh 88 | DNMT1 inh conf inactive | Beacon interf inactive
CC(=O)OC1=CC[C@H]2[C@@H]3CC[C@H]4C[C@H](OC(C)=O)[C@@H](OC(C)=O)C[C@]4(C)[C@H]3CC[C@]12C	none
CC(C)OC(=O)c1c(N)n(Cc2ccco2)c2nc3ccccc3nc12	none
O=C(Nc1cc(Cl)cc(Cl)c1)N1Cc2ccccc2-n2nncc2C1	none (no result: Scp1 inh)
O=C1NC(=O)N(c2ccccc2)C(=O)/C1=C/C=C/c1ccco1	DNMT1 inh 65 | DNMT1 inh conf inactive | Beacon interf inactive
COc1ccc(Cn2c(N)c(C(=O)NCc3ccco3)c3nc4ccccc4nc32)cc1OC	SUMO1 PPI mod 36, DNMT1 inh 87 | DNMT1 inh conf inactive | Beacon interf inactive
CN1CCc2nc(SCc3cccc(Br)c3)c(C#N)cc2C1	DNMT1 inh 70 | DNMT1 inh conf inactive | Beacon interf inactive
C=CCn1c(=O)c(C=Nc2cccnc2Cl)c(O)n(CCCC)c1=O	none
COCCOC(=O)c1c(N)n(Cc2ccco2)c2nc3ccccc3nc12	SUMO1 PPI mod 49, DNMT1 inh 66 | DNMT1 inh conf inactive | Beacon interf inactive
CCN(C(=O)COC(=O)Cc1ccccc1)c1c(N)n(Cc2ccccc2)c(=O)[nH]c1=O	DNMT1 inh 86 | DNMT1 inh conf inactive | Beacon interf inactive
O=C1CC(N2CCC(n3c(=O)[nH]c4ccccc43)CC2)C(=O)N1c1ccc(F)cc1 (centres undefined)	DNMT1 inh 61 | DNMT1 inh conf inactive | Beacon interf inactive
O=C1CC[C@@]2(O)[C@H]3Cc4ccc(O)c5c4[C@@]2(CCN3CC2CC2)[C@H]1O5	none
OC(c1cccc(Cl)c1)(c1cccc(Cl)c1)C1CN2CCC1CC2 (centres undefined)	none
